The record followed here is ChEMBL document CHEMBL1152809, “Structure-activity relationships of orotidine-5'-monophosphate decarboxylase inhibitors as anticancer agents” (J Med Chem, 2009).

The nature of data set [1]: Antitumor activity against human MDA468 cells after 3 days by WST1 assay. In kind it is functional, cell-based. To be noted: MDA-MB-468, 72 h. The essentials:
(§1)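 Cell lines grown in Iscove's MDM with 5% FCS, 50 µM 2-mercaptoethanol, penicillin and streptomycin; suspension lines kept at 0.5-1.5 × 10^6 cells/mL, adherent lines subconfluent. Cells seeded in triplicate at 10^4 cells/100 µL. Compounds were dissolved in water and added immediately at 0 to 100 µM final. WST.1 read at 440 nm on day 3; IC50 taken from OD versus concentration plots.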

Another data set deals with OCI-AML2. The data set is described as follows: Antitumor activity against human OCI-AML2 cells after 3 days by WST1 assay. Type of data set: functional, cell-based. To be noted: OCI-AML2, 72 h. In short, it runs like this:
as §1

Data set [2] in a line: Antitumor activity against human LOX cells after 3 days by WST1 assay. In kind it is functional, cell-based. To be noted: 72 h. In short, it runs like this: as §1
Data set [3] can be described thus: Antitumor activity against human OCI-AML1 cells after 3 days by WST1 assay. In kind it is functional, cell-based. To be noted: ML1, 72 h. The essentials:
as §1

In a further data set the test system is COLO 205. The data set is described as follows: Antitumor activity against human COLO205 cells after 3 days by WST1 assay. To be noted: for IC50: COLO 205, 72 h. Type of data set: functional, cell-based. The essentials: as §1
Data set [4] is described as follows: Antitumor activity against human OCI-My 2 cells after 3 days by WST1 assay. To be noted: 72 h. Type of data set: functional, cell-based. The essentials: as §1
Another data set concerns SNB-19. The data set is described as follows: Antitumor activity against human SNB19 cells up to 50 uM after 3 days by WST1 assay. In kind it is functional, cell-based. In short, it runs like this: as §1
Data set [5] can be described thus: Antitumor activity against human SKW3 cells after 3 days by WST1 assay. Type of data set: functional, cell-based. To be noted: SKW3, 72 h. In short, it runs like this:
as §1

Another data set relates to MDA-MB-468. The data set is described as follows: Antitumor activity against human MDA468 cells up to 50 uM after 3 days by WST1 assay. Type of data set: functional, cell-based. In short, it runs like this: as §1
A short description of data set [6]: Cytotoxicity against human CCD-967 cells up to 50 uM after 3 days by WST1 assay. In kind it is cell-based. To be noted: ccd-967, 72 h. In short, it runs like this:
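Cells grown in Iscove's MDM with 5% FCS, 50 µM 2-mercaptoethanol and antibiotics, kept subconfluent if adherent. Seeded in triplicate at 10^4 cells/100 µL with compounds (in water) added at once, 0 to 100 µM final. WST.1 formazan read at 440 nm on day 3; IC50 from OD versus concentration.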

Another data set has as its system PC-3. The data set is described as follows: Antitumor activity against human PC3 cells up to 50 uM after 3 days by WST1 assay. Type of data set: functional, cell-based. In short, it runs like this: as §1
A short description of data set [7]: Antitumor activity against human OCI-LY7 cells after 3 days by WST1 assay. Type of data set: functional, cell-based. To be noted: OCI-Ly7, 72 h. In short, it runs like this: as §1
In data set [8] the test system is MCF7. The data set is described as follows: Antitumor activity against human MCF7 cells up to 50 uM after 3 days by WST1 assay. In kind it is functional, cell-based. In short, it runs like this: as §1
In the next data set the test system is T47D. The data set is described as follows: Antitumor activity against human T47D cells up to 50 uM after 3 days by WST1 assay. Type of data set: functional, cell-based. The essentials:
as §1

A further data set concerns OVCAR-4. The data set is described as follows: Antitumor activity against human OVCAR4 cells after 3 days by WST1 assay. In kind it is functional, cell-based. To be noted: for IC50: OVCAR-4, 72 h. In short, it runs like this: as §1
Data set [9] relates to MCF7. The data set is described as follows: Antitumor activity against human MCF7 cells after 3 days by WST1 assay. Type of data set: functional, cell-based. To be noted: MCF7, 72 h. The essentials:
as §1

Another data set relates to Hs-578T. The data set is described as follows: Antitumor activity against human Hs 578T cells up to 50 uM after 3 days by WST1 assay. In kind it is functional, cell-based. The essentials:
as §1

For a further data set, the system named is ML1. The data set is described as follows: Induction of apoptosis in human OCI-AML1 cells by […]/propidium iodide staining assay. In kind it is functional, cell-based. The essentials: (§2)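 Cells seeded in duplicate at 10^5 cells/mL; inhibitors added straight after seeding at 4 µM final, water in control wells. Cells harvested every 24 h, washed in PBS, stained with Annexin V/propidium iodide (1:200) and analysed by FACS; apoptotic cells scored as Annexin V+/PI-, necrotic as Annexin V+/PI+.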

The subject of another data set is SKW3. The data set is described as follows: Induction of apoptosis in human SKW3 cells at 4 uM by annexin V/propidium iodide staining assay.
The species named for another data set is Homo sapiens. The data set is described as follows: Induction of apoptosis in human OCI-My 2 cells 4 uM by […]/propidium iodide staining assay. Type of data set: functional, cell-based. In short, it runs like this:
as §2

In the next data set the test system is OCI-Ly7. The data set is described as follows: Induction of apoptosis in human OCI-LY7 cells 4 uM by […]/propidium iodide staining assay. In kind it is functional, cell-based. In short, it runs like this: as §2

Each structure is given as a SMILES string. Active and inactive are the calls of the source. The calls are words filed in the database; no cut-off is given here.

`Cc1cc(=O)[nH]c(=O)n1[C@@H]1O[C@H](CO)[C@@H](O)[C@H]1O`: the IC50 (in data set [1]; in the data set with OCI-AML2; in [2]; in data set [3]; with COLO 205; in [4]) was over 50 µM throughout. Moreover, the IC50 (in data set [5]; in data set [7]; in the data set with OVCAR-4; in the data set on MCF7 [9]) was over 50 µM each time. The result with SNB-19, in the data set on MDA-MB-468, in the data set on PC-3, with MCF7 [8], in the data set with T47D and in the data set with Hs-578T was inactive. Further, in data set [6], the Activity result is on record as “Not Active”.
Turning to `O=Cc1c(F)c(=O)[nH]c(=O)n1[C@@H]1O[C@H](CO)[C@@H](O)[C@H]1O`, the IC50 came to 1.9 µM in data set [1]; 0.7 µM in the data set with OCI-AML2; 0.4 µM in [2]; 0.3 µM in data set [3]; 0.4 µM in data set [4]; 0.3 µM in data set [5]. Also, the IC50 worked out at 0.6 µM in data set [7] and 23.7 µM in the data set with MCF7 [9]. Further, the outcome with ML1, in the data set with SKW3, in the data set listed under Homo sapiens and with OCI-Ly7 was Active. Further, the result with SNB-19, in the data set on PC-3, in the data set with T47D and with Hs-578T was inactive. Besides, the Activity entry in data set [6] is listed as “Not Active”.
For `O=c1cc(I)n([C@@H]2O[C@H](CO)[C@@H](O)[C@H]2O)c(=O)[nH]1`, the IC50 in [1] is over 50 µM; in the data set with OCI-AML2 it was over 50 µM; in data set [2] it was over 50 µM; in [3], 15.3 µM; with COLO 205, over 50 µM; in [4] it was 27.8 µM. Moreover, the IC50 was 18.9 µM in data set [5], over 50 µM in [7], over 50 µM in the data set on OVCAR-4 and over 50 µM with MCF7 [9]. Also, the outcome with SNB-19, with MDA-MB-468, in the data set with PC-3, in the data set with MCF7 [8], in the data set on T47D and in the data set on Hs-578T was inactive. Further, the Activity result in data set [6] is “Not Active”.
As for `N#Cc1cc(=O)[nH]c(=O)n1[C@@H]1O[C@H](CO)[C@@H](O)[C@H]1O`, the IC50 (in [1]; with OCI-AML2; in data set [2]; in data set [3]; in the data set on COLO 205; in [4]) was over 50 µM each time. Also, the IC50 (in data set [5]; in data set [7]; in the data set on OVCAR-4; with MCF7 [9]) was over 50 µM throughout. In addition, the outcome in the data set with SNB-19, in the data set on MDA-MB-468, in the data set with PC-3, in the data set on MCF7 [8], with T47D and with Hs-578T was inactive. Further, the Activity result in [6] is “Not Active”.
With `O=Cc1cc(=O)[nH]c(=O)n1[C@@H]1O[C@H](CO)[C@@H](O)[C@H]1O`, the IC50 (in [1]; in the data set on OCI-AML2; in data set [2]; in data set [3]; in data set [4]; in data set [5]) was over 50 µM throughout. For the same compound, the IC50 (in data set [7]; in the data set on MCF7 [9]) was over 50 µM in each case. The outcome in the data set with COLO 205, with SNB-19, with MDA-MB-468, with PC-3, in the data set with MCF7 [8] and with T47D was inactive. Further, the outcome in the data set with OVCAR-4 and in the data set with Hs-578T was inactive. In [6], the Activity entry is recorded as “Not Active”.
Regarding `Nc1cc(=O)[nH]c(=O)n1[C@@H]1O[C@H](CO)[C@@H](O)[C@H]1O`, the IC50 (in data set [1]; in the data set on OCI-AML2; in data set [2]; in data set [3]; with COLO 205; in [4]) was over 50 µM each time. The IC50 (in data set [5]; in data set [7]; in the data set with OVCAR-4; with MCF7 [9]) was over 50 µM each time. Also, the outcome in the data set on SNB-19, in the data set on MDA-MB-468, with PC-3, in the data set with MCF7 [8], with T47D and with Hs-578T was inactive. The Activity entry in [6] is reported as “Not Active”.
For `CNc1cc(=O)[nH]c(=O)n1[C@@H]1O[C@H](CO)[C@@H](O)[C@H]1O`, the IC50 (in data set [1]; in the data set on OCI-AML2; in data set [2]; in data set [3]; in the data set with COLO 205; in data set [4]) was over 50 µM throughout. In addition, the IC50 (in [5]; in data set [7]; with OVCAR-4; with MCF7 [9]) was over 50 µM throughout. For the same compound, the result with SNB-19, in the data set with MDA-MB-468, with PC-3, in the data set on MCF7 [8], in the data set with T47D and in the data set on Hs-578T was inactive. Besides, the Activity result in data set [6] is listed as “Not Active”.
With `O=c1cc(NO)n([C@@H]2O[C@H](CO)[C@@H](O)[C@H]2O)c(=O)[nH]1`, the IC50 (in [1]; in the data set with OCI-AML2; in data set [2]; in data set [3]; in data set [4]; in data set [5]) was over 50 µM throughout. The IC50 (in data set [7]; in the data set on MCF7 [9]) was over 50 µM each time. Besides, the result in the data set with COLO 205, with SNB-19, in the data set on MDA-MB-468, in the data set with PC-3, in the data set with MCF7 [8] and with T47D was inactive. Moreover, the outcome in the data set with OVCAR-4 and in the data set with Hs-578T was inactive. For the same compound, the Activity result in data set [6] is “Not Active”.
As for `O=c1cc(O)n([C@@H]2O[C@H](COP(=O)(O)O)[C@@H](O)[C@H]2O)c(=O)[nH]1`, the IC50 (in data set [1]; in the data set with OCI-AML2; in data set [2]; in [3]; in the data set on COLO 205; in data set [4]) was over 50 µM throughout. Moreover, the concentration for half-maximal inhibition (IC50) (in [5]; in data set [7]; with OVCAR-4; in the data set on MCF7 [9]) was over 50 µM each time. Also, the result in the data set on SNB-19, with MDA-MB-468, with PC-3, with MCF7 [8], in the data set on T47D and with Hs-578T was inactive. The Activity entry in [6] is “Not Active”.
